High-throughput results: PubChem, The Scripps Research Institute Molecular Screening Center
RBBP9 inh – blocks human serine hydrolase RBBP9; recombinant RBBP9, FP-Rh probe fluorescence polarization; hit rate 0.2% among 220,000; AID 1515; inhibition, % at 7.94 µM;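 active means inhibition above the campaign mean of all tested compounds plus 3 SD, cut at about 14% in these data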
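Measured by: FP readout at 525/598 nm; material: recombinant human RBBP9; also added: Serine-hydrolase probe FP-Rh, 375 nM pre-mixing; medium: Tris buffer pH 8.0, NaCl, Pluronic; replication: one well per compound; doses: one concentration, 7.94 µM nominal, 0.794% DMSO; timing: preincubation 30 min plus labeling 45 min at 25 °C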
PRMT1 inh – PRMT1 (human) inhibition, primary screen | Q99873 | recombinant PRMT1, activity-based probe fluorescence polarization | inhibition, % at 2.79 µM | hit rate 1.3% among 370,000 | AID 652257;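 active means inhibition above about 21% made by adding two undisclosed values, limit read from the data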
GSTO1 counter – blocks human GSTO1 in RBBP9 counter-screen | hit rate 1.1% among 300,000 | recombinant GSTO1, activity-based probe fluorescence polarization | inhibition, % at 5.96 µM | AID 1974 | P78417;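 active means inhibition above the campaign mean inhibition plus 3 SD, cut at about 35% in these data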
PAD4 FP inh – inhibitors of human PAD4 | hit rate 0.41% among 330,000 | AID 485272 | Q9UM07 | inhibition, % at 6.36 µM | recombinant PAD4, RCA probe fluorescence polarization;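 active means percent inhibition above a cutoff equal to the mean of all tested compounds plus 3 SD, cut at about 15% in these data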
Target sequence (Q9UM07 whole entry, looked up): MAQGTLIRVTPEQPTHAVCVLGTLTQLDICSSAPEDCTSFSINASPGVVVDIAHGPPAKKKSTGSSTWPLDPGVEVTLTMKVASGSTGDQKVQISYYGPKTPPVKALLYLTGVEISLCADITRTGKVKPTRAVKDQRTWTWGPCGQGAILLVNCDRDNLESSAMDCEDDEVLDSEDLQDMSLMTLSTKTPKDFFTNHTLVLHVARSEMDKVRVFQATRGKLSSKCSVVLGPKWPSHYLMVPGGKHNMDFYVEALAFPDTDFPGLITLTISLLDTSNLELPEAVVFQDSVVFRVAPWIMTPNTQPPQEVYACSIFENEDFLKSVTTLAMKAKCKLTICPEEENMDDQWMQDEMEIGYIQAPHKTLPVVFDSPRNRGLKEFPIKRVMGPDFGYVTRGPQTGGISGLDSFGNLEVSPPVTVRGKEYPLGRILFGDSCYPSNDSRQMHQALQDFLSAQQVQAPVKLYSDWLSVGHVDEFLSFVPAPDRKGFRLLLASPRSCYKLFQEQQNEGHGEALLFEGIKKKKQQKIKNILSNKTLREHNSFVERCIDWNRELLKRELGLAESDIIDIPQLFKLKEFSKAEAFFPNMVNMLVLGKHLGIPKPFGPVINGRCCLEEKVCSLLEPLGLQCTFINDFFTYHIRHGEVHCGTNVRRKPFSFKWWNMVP
SIAE inh – inhibitors of human sialic acid acetylesterase SIAE; hit rate 0.69% among 370,000; inhibition, % at 9.66 µM; Q9HAT2; SIAE FP-Rh probe binding, fluorescence polarization;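 active means inhibition above a cutoff: mean of compounds within the control limits plus 3 SD of those, cut at about 17% in these data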
SIAE confirm – human SIAE inhibition, confirmation. hit rate 13% among 2,300. shares compounds with SIAE inh. SIAE FP-Rh activity-based probe, fluorescence polarization. inhibition, % at 9.66 µM;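 active means mean inhibition of the replicates above the hit cutoff set in the primary screen, cut at about 17% in these data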;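 further: inhibitors lower polarization as more probe stays unbound to SIAE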
Of the large screens only hits and unclear results are named; the others gave an inactive call (follow-up assays come after a bar, where shown). Hits are enriched below; roughly 2.7% of the tested compounds scored in any of these assays.

CC1=NN(c2cccc([N+](=O)[O-])c2)C(=O)C1	SIAE inh 17 | SIAE confirm inactive
Cc1ccc(-n2c(SCc3cc(=O)n4ccsc4n3)nnc2-c2cccnc2)c(C)c1	SIAE inh 17 | SIAE confirm inactive
NC(=S)NNc1ccnc2cc(Cl)ccc12	SIAE inh 19.6 | SIAE confirm inactive
CCCC1CCc2c(sc(NC(=O)OCC)c2C#N)C1 (stereo not drawn)	none
CCOC(=O)N/N=C/c1cn(Cc2ccc(Cl)cc2)c2ccccc12	SIAE inh 17.8 | SIAE confirm inactive
COc1cccc(CCNC(=O)CC2C(=O)NCCN2CC(C)(C)C)c1 (stereo not drawn)	SIAE inh 17 | SIAE confirm inactive
COc1ccc(-c2oc(NC(=O)CSc3ncn[nH]3)c(C#N)c2-c2ccc(OC)cc2)cc1	none (no result: PRMT1 inh, SIAE inh)
CCOC(=O)C(Cc1ccccc1)C1(C)Oc2ccccc2O1 (stereo not drawn)	none (no result: RBBP9 inh, GSTO1 counter, PAD4 FP inh)
O=C(O)CCCCN1C(=O)/C(=C\c2ccc(OCc3ccccc3)c(OCc3ccccc3)c2)SC1=S	none (no result: RBBP9 inh)
COc1ccc(NC(=O)Nc2cc(F)ccc2C)cc1	SIAE inh 20 | SIAE confirm inactive
CCOc1ccc(Oc2ccc(NC(=O)CSc3nncn3C)cc2)cc1	SIAE inh 19 (no result: RBBP9 inh, GSTO1 counter, PAD4 FP inh) | SIAE confirm inactive
O=[N+]([O-])c1ccc(C(O)CN2CCN(c3ccccc3)CC2)cc1 (stereo not drawn)	none (no result: RBBP9 inh)
O=C(CN1C(=O)NC2(CCCCCCC2)C1=O)NC(=O)NCc1ccco1	none
CCC(=O)N1c2ccc(S(=O)(=O)N3CCCC3)cc2CC1C (stereo not drawn)	none (no result: RBBP9 inh)
O=C(O)c1ccccc1NCc1cccnc1	none (no result: RBBP9 inh)
COc1ccccc1Nc1ccc(NC(=O)c2cccc([N+](=O)[O-])c2C)cc1	SIAE inh 17.7 (no result: RBBP9 inh) | SIAE confirm inactive
COc1ccc(CC(=O)n2[nH]c(=O)c3ccccc3c2=O)cc1OC	none
O=C(Nc1ccccc1)Nc1csc2ccccc12	SIAE inh 18 | SIAE confirm inactive
CC(=O)Nc1ccc(Nc2ccc3c4c(cc(=O)n3C)-c3ccccc3C(=O)c24)cc1	none
Cc1c(/C=N/Nc2nc3ccccc3[nH]2)c2ccccc2n1C	SIAE inh 40 | SIAE confirm 20
CC(NC(=O)Cc1ccccc1)c1ccccc1 (stereo not drawn)	none (no result: RBBP9 inh)
OC(c1ccc(CN2CCCCC2)cc1)c1ncc(-c2ccccc2)[nH]1 (stereo not drawn)	SIAE inh 24 (no result: RBBP9 inh, GSTO1 counter, PAD4 FP inh) | SIAE confirm inactive
CC(C)NC(=O)C1(C#N)C=C1c1ccccc1 (stereo not drawn)	none (no result: RBBP9 inh, GSTO1 counter, PAD4 FP inh)
Cc1nc2ccccc2c(=O)n1/N=C/c1ccc(O)cc1O	none
O=C(NC12CC3CC(CC(C3)C1)C2)N1CCN(S(=O)(=O)c2ccc(Cl)cc2)CC1	none
COCc1cc(C)nc(SCC(=O)Nc2ccc3c(c2)OCCO3)c1C#N	none (no result: RBBP9 inh)
O=C(Nc1ccc(O)cc1)C1CC=CCC1 (stereo not drawn)	GSTO1 counter 37, SIAE inh 23 | SIAE confirm inactive
CCCC(=O)N1CCC(O)(c2cccc(F)c2)CC1	SIAE inh 49.1 | SIAE confirm inactive
O=C(NCc1cccs1)C1CC(O)CN1C(=O)Nc1ccccc1 (stereo not drawn)	none (no result: RBBP9 inh)
CCOC(=O)C1(CCCc2ccccc2)CCN(C(=O)c2cc(C)nn2CC)CC1	none (no result: RBBP9 inh)
O=C1[C@@H]2Cc3c([nH]c4ccccc34)CN2C(=O)CN1CCCO	SIAE inh 18 (no result: RBBP9 inh) | SIAE confirm inactive
CCc1ccc(NC(=O)Nc2ccc3c(c2)N(C)C(=O)CS3)cc1	SIAE inh 24.5 | SIAE confirm inactive
Cc1cc(C(=O)N2CCN(S(=O)(=O)c3ccccc3)CC2)c(C)o1	none (no result: RBBP9 inh)
COc1cc(/C=N\NC(=O)c2ccc(-c3ccccc3)cc2)cc(OC)c1O	SIAE inh 28 (no result: RBBP9 inh) | SIAE confirm inactive
O=C(O)c1cc([N+](=O)[O-])cc2ccccc12	none (no result: RBBP9 inh, GSTO1 counter, PAD4 FP inh)
COc1ccccc1C(NC(C)=O)c1cc(Cl)c2cccnc2c1O (stereo not drawn)	SIAE inh 22 (no result: RBBP9 inh) | SIAE confirm inactive
Oc1ccc(C2=Nn3c(nnc3-c3ccco3)SC2)cc1O	SIAE inh 29.9 | SIAE confirm inactive
COCCNc1nc(NCc2cccc(OC)c2)c2sc(-c3ccccc3)cc2n1	SIAE inh 34 (no result: RBBP9 inh, GSTO1 counter, PAD4 FP inh) | SIAE confirm 31
COc1ccccc1Cc1c(-c2ccc(C)cc2)nc2ccc(Cl)cn12	none (no result: RBBP9 inh, GSTO1 counter, PAD4 FP inh)
O=C(O)CNc1ccccc1C(=O)O	SIAE inh 38 | SIAE confirm inactive
CCOc1ccc(/C=N/NC(=O)c2cc3c(OC)cc(OC)cc3[nH]2)cc1OC	SIAE inh 43 (no result: RBBP9 inh) | SIAE confirm inactive
Cc1ccc(-n2c(N)c(C(=O)N3CCCCC3)sc2=S)cc1	none
COc1cc(/C=C/c2ccc3cccc(OC)c3n2)c(OC(C)=O)c([N+](=O)[O-])c1	none
COc1ccc(N2Cc3ccc(OC)c(OC)c3C2=O)cc1	none (no result: RBBP9 inh)
CC(C)c1ccc(NC(=O)/C(C#N)=C/c2ccncc2)cc1	SIAE inh 18 (no result: RBBP9 inh) | SIAE confirm inactive
O=C(COC(=O)c1ccccc1O)Nc1ccc(N2CCOCC2)cc1	SIAE inh 17.3 (no result: RBBP9 inh, GSTO1 counter) | SIAE confirm inactive
COc1cc(/C=N\NC(=O)c2ccc(-c3ccccc3)cc2)cc(OC)c1OC(C)=O	SIAE inh 23 (no result: RBBP9 inh, GSTO1 counter, PAD4 FP inh) | SIAE confirm inactive
Cc1c(C(=O)N2CCN(c3ccccn3)CC2)cccc1[N+](=O)[O-]	SIAE inh 18 | SIAE confirm inactive
CC(C)Cn1c(SCC(=O)c2ccc(Cl)s2)nnc1-c1ccco1	SIAE inh 25 | SIAE confirm inactive
O=C(NCc1cccs1)c1cccc(Nc2nc3ccc(Br)cc3[nH]2)c1	SIAE inh 43.0 | SIAE confirm 21.7
Cc1ccc(S(=O)(=O)N/N=C\c2cc3c(cc2Br)OCO3)cc1	none
Cn1cccc/c1=N\c1cccc[n+]1C	none
CC(C)N(C(=O)C[n+]1ccc(/C=N/O)cc1)C(C)C	none
CN(C)c1ccc(C(CNC(=O)c2ccc(C#N)cc2)c2c[nH]c3ccccc23)cc1 (stereo not drawn)	SIAE inh 24 | SIAE confirm inactive
CCN1C(=O)[C@H]2[C@@H](c3ccc(C)cc3)N3C(=O)N(c4cccc(Cl)c4)C(=O)[C@@]3(C)[C@H]2C1=O	SIAE inh 23 (no result: RBBP9 inh) | SIAE confirm inactive
NS(=O)(=O)c1ccc(N/N=C/c2cn(-c3ccccc3)nc2-c2cccs2)cc1	SIAE inh 23 | SIAE confirm inactive
O=C(CC(Sc1ccc(Br)cc1)C(=O)O)c1ccc(Br)cc1 (stereo not drawn)	none (no result: RBBP9 inh, PRMT1 inh, SIAE inh)
Cc1c(C(=O)N2CCCC2)nnn1-c1nonc1N	none
CC1(C2CC2)NC(=O)N(CC(=O)N2CCN(c3ccccc3Cl)CC2)C1=O (stereo not drawn)	none (no result: RBBP9 inh, GSTO1 counter, PAD4 FP inh)
CCCCNC(=O)CS(=O)Cc1nc(-c2cccc(C)c2)oc1C (stereo not drawn)	SIAE inh 25.9 | SIAE confirm inactive
Cc1ccc(-n2c(CNc3ccc(F)cc3)nnc2SCC(=O)O)cc1	SIAE inh 20 | SIAE confirm inactive
